These results are taken from PMC4077163 (Bioorganic & medicinal chemistry letters, 2014).

Experiment [1] has as its target T1, Grb2 SH2 domain (Homo sapiens, UniProt P62993). Put plainly: Isothermal titration calorimetry. It counts as binding. The note with it: for ΔG° / ΔH° / −TΔS°: ITC, 25 °C, HEPES (50 mM), NaCl (150 mM), pH 7.45 ± 0.05; for potency relative to indolyl compound 10: from ITC data of Table 1. An outline of the steps:
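Tripeptide phosphotyrosine-analogue ligands were titrated against the Grb2 SH2 domain by ITC at 25 °C in 50 mM HEPES, 150 mM NaCl, pH 7.45 ± 0.05. Ka, ΔG°, ΔH° and ΔS° were taken from the titrations. Each ligand had three or more runs. The n value of each run was normalized by adjusting ligand concentration, then the runs were averaged.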

Experiment [2] deals with T1, Grb2 SH2 domain. In words: Literature affinity. It counts as binding. The note with it: ratio of literature IC50 values, more potent than 3.

Each structure is given as a SMILES string. Square brackets hold non-standard residues; d marks the D form. Peptide text beside a SMILES is read from it. * marks the point of attachment. pY = N[C@@H](Cc1ccc(OP(=O)(O)O)cc1)C(=O)O; Hydrocinnamoyl = O=C(CCc1ccccc1)*; Ac6c = NC1(C(=O)O)CCCCC1; Cbz = O=C(OCc1ccccc1)*

T1 sequence (P62993 60-152 limits assumed): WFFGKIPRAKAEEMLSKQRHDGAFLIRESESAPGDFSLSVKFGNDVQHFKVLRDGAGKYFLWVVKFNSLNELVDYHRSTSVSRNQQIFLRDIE

In the case of `NC(=O)C[C@H](NC(=O)C1(NC(=O)[C@H](Cc2ccc(OP(=O)(O)O)cc2)NC(=O)OCc2ccccc2)CCCCC1)C(N)=O` [Compound 8] (Cbz-[pY]-[Ac6c]-Asn-NH2), on Grb2 SH2 domain [1], binding was put at a Kd of 0.154 µM, the “ΔG°” value was -38.9 ± 0.42 kJ/mol, the “ΔH°” value is -38.9 ± 1.3 kJ/mol and the “−TΔS°” value was determined as 0 ± 0.42 kJ/mol.
For `Cn1cc(CCC(=O)N[C@@H](Cc2ccc(OP(=O)(O)O)cc2)C(=O)NC2(C(=O)N[C@@H](CC(N)=O)C(N)=O)CCCCC2)c2ccccc21` [Compound 10] the same measures were 0.0877 µM, -40.2 ± 0.42 kJ/mol, -41.8 ± 1.3 kJ/mol and “+0.4 ± 0.1 kcal mol^−1”.
`CC(=O)N[C@@H](Cc1ccc(OP(=O)(O)O)cc1)C(=O)NC1(C(=O)N[C@@H](CC(N)=O)C(N)=O)CCCCC1` [Compound 7] (HELM PEPTIDE1{[ac].[O=C([C@H](Cc1ccc(OP(=O)(O)O)cc1)N[*:1])[*:2]].[O=C(C1(N[*:1])CCCCC1)[*:2]].N.[am]}$$$$V2.0): at Grb2 SH2 domain [1], binding was put at a Kd of 0.143 µM, the “ΔG°” value is -38.9 ± 0.42 kJ/mol, the “ΔH°” value was -35.6 ± 1.7 kJ/mol and the “−TΔS°” value was -3.3 ± 1.7 kJ/mol.
As to `NC(=O)C[C@H](NC(=O)C1(NC(=O)[C@H](Cc2ccc(OP(=O)(O)O)cc2)NC(=O)CCc2ccccc2)CCCCC1)C(N)=O` [Compound 11] (Hydrocinnamoyl-[pY]-[Ac6c]-Asn-NH2), at Grb2 SH2 domain [1], the Kd is 0.0427 µM, the “ΔG°” value was -42.3 ± 0.42 kJ/mol, the “ΔH°” value is -39.7 ± 2.1 kJ/mol and the “−TΔS°” value is -2.5 ± 0.42 kJ/mol. In addition, the “potency relative to indolyl compound 10” value on Grb2 SH2 domain [1] is “about two-fold more potent”.
With `NC(=O)C[C@H](NC(=O)C1(NC(=O)[C@H](Cc2ccc(OP(=O)(O)O)cc2)NC(=O)OCc2cccc(N)c2)CCCCC1)C(N)=O` [Compound 9], at Grb2 SH2 domain [1], the dissociation constant Kd was 0.114 µM, the “ΔG°” value is -39.7 ± 0.42 kJ/mol, the “ΔH°” value was -38.1 ± 2.1 kJ/mol and the “−TΔS°” value was -1.7 ± 1.3 kJ/mol. Besides, on Grb2 SH2 domain [2], the “potency relative to 3” value is “about 65 fold”.
Turning to `NC(=O)C[C@H](NC(=O)C1(NC(=O)[C@H](Cc2ccc(OP(=O)(O)O)cc2)NC(=O)CCC2CCCCC2)CCCCC1)C(N)=O` [Compound 12], at Grb2 SH2 domain [1], the Kd was 0.0347 µM, the “ΔG°” value is -42.7 ± 0.42 kJ/mol, the “ΔH°” value was -41.8 ± 2.1 kJ/mol and the “−TΔS°” value was -0.84 ± 0.42 kJ/mol. Further, the “potency relative to indolyl compound 10” value on Grb2 SH2 domain [1] was “about two-fold more potent”.
